From ChEMBL document CHEMBL4190245, “Caffeic Acid Phenethyl Ester from the Twigs of Cinnamomum cassia Inhibits Malignant Cell Transformation by Inducing c-Fos Degradation” (J Nat Prod, 2017)
Each block holds one compound with its values, some of them ahead of it. Active and inactive are the calls of the source. No cut-off for these calls is given here.

Key:
Mus musculus [1] = species: Mus musculus; assay: Inhibition of CREB phosphorylation at S133 residue in EGF-stimulated mouse JB6 P+ cells at 0.5 to 1 uM preincubated for 1 hr followed by EGF stimulation and measured after 15 mins by Western blot method
Procedure, shortened: (§1)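 JB6 P+ cells were serum-starved 24 h, pretreated 1 h with compound (0.5 and 1 μM), then stimulated with EGF (10 ng/mL) and harvested after 15 min. Lysates (10−60 μg protein) were run on SDS-PAGE and immunoblotted for phospho or total proteins, with chemiluminescent detection.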

Mus musculus [2] = species: Mus musculus; assay: Induction of proteasome-mediated c-fos degradation in EGF-stimulated mouse JB6 P+ cells assessed as reduction in c-fos protein level at 1 uM preincubated for 1 hr followed by EGF stimulation for 15 mins in presence of 10 uM proteasome inhibitor MG132 by Western blot method
Procedure, shortened: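 Cells serum-starved 24 h, pretreated with MG132 (10 μM) plus compound (0.5 and 1 μM), collected 15 min after EGF (10 ng/mL); lysates immunoblotted for c-Fos.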

Mus musculus [3] = species: Mus musculus; assay: Inhibition of EGF-induced cell cycle progression in mouse epidermal JB6 P+ cells assessed as reduction in accumulation at G2/M phase at 0.25 to 1 uM preincubated for 1 hr followed by EGF challenge and measured after 24 hrs by propidium iodide staining-based FACS analysis; format: functional
Procedure, shortened: (§2)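 Seeded at 1.5 × 10^5 cells per 60 mm dish, starved 24 h in 0.1% FBS MEM, pretreated 1 h with compound, then EGF (10 ng/mL) for 24 h; cells fixed in cold 70% ethanol overnight, stained with RNase A and propidium iodide for 30 min at room temperature, analysed by flow cytometry; n = 3.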

Mus musculus [4] = species: Mus musculus; assay: Induction of proteasome-mediated c-fos degradation in EGF-stimulated mouse JB6 P+ cells assessed as reduction in total c-fos protein level at 0.5 to 1 uM preincubated for 1 hr followed by EGF stimulation and measured after 15 mins by Western blot method; procedure, shortened: as §1
[5] = biological target: Transcription factor Jun (Mus musculus) (UniProt P05627); assay: Effect on phosphorylated c-jun in EGF-stimulated mouse JB6 P+ cells at 0.25 to 1 uM preincubated for 1 hr followed by EGF stimulation
Procedure, shortened: (§3)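 The TransAM AP-1 family ELISA was run on cell extracts: wells coated with AP-1 binding oligonucleotide, probed with a c-Fos or p-c-Jun specific primary antibody, then an HRP secondary, and absorbance read at 450 nm; n = 3.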

[6] = Cytotoxicity against mouse JB6 P+ cells up to 10 uM after 24 to 48 hrs by CellTiter96 AQueous one solution assay; format: cell-based
Procedure, shortened: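 JB6 P+ cells seeded, incubated overnight, then switched to 0.1% FBS MEM and compound added; viability read by MTS reagent at 24 and 48 h; triplicate samples, means ± standard deviation.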

Mus musculus [7] = species: Mus musculus; assay: Inhibition of RSK phosphorylation at T359/S363 residue in EGF-stimulated mouse JB6 P+ cells at 0.5 to 1 uM preincubated for 1 hr followed by EGF stimulation and measured after 15 mins by Western blot method; procedure, shortened: as §1
Mus musculus [8] = species: Mus musculus; assay: Induction of proteasome-mediated c-fos degradation in EGF-stimulated mouse JB6 P+ cells assessed as reduction in c-fos activity at 0.25 to 1 uM preincubated for 1 hr followed by EGF stimulation; procedure, shortened: as §3
Mus musculus [9] = species: Mus musculus; assay: Inhibition of EGF-induced c-fos mRNA expression in mouse JB6 P+ cells at 0.5 to 1 uM preincubated for 1 hr followed by EGF stimulation and measured after 15 mins by real-time PCR method; format: functional, cell-based
Procedure, shortened: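 Compound given 1 h before EGF (10 ng/mL); total RNA extracted 15 min later, reverse-transcribed and c-fos quantified by SYBR Green real-time PCR (95 °C 10 min, then 40 cycles of 95 °C 15 s and 59 °C 1 min); n = 3.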

Mus musculus [10] = species: Mus musculus; assay: Inhibition of EGF-induced cell cycle progression in mouse epidermal JB6 P+ cells assessed as accumulation at G1 phase at 0.25 to 1 uM preincubated for 1 hr followed by EGF challenge measured after 24 hrs by propidium iodide staining-based FACS analysis; format: functional; procedure, shortened: as §2
Mus musculus [11] = species: Mus musculus; assay: Induction of proteasome-mediated c-fos degradation in EGF-stimulated mouse JB6 P+ cells assessed as reduction in c-fos protein level at 1 uM preincubated for 1 hr followed by EGF stimulation for 15 mins by Western blot method; procedure, shortened: as §1
Mus musculus [12] = species: Mus musculus; assay: Induction of proteasome-mediated c-fos degradation in EGF-stimulated mouse JB6 P+ cells assessed as inhibition of c-fos phosphorylation at S32 residue at 0.5 to 1 uM preincubated for 1 hr followed by EGF stimulation and measured after 15 mins by Western blot method; procedure, shortened: as §1
Mus musculus [13] = species: Mus musculus; assay: Inhibition of ERK phosphorylation at T202/Y204 residue in EGF-stimulated mouse JB6 P+ cells at 0.5 to 1 uM preincubated for 1 hr followed by EGF stimulation and measured after 15 mins by Western blot method; procedure, shortened: as §1
Mus musculus [14] = species: Mus musculus; assay: Inhibition of TPA-induced mouse JB6 P+ cells transformation after 14 days by microscopy based soft agar assay; format: functional
Procedure, shortened: (§4)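 Soft agar: 8 × 10^3 cells/mL in 0.3% BME top agar with 10% FBS, compound and EGF or TPA, layered over 0.5% agar in BME with 10% FBS and the same additions; kept 1 to 2 weeks at 37 °C in 5% CO2, colonies counted by microscope; triplicate means ± SD.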

Mus musculus [15] = species: Mus musculus; assay: Inhibition of EGF-induced mouse JB6 P+ cells transformation after 12 days by microscopy based soft agar assay; format: functional; procedure, shortened: as §4
Mus musculus [16] = species: Mus musculus; assay: Inhibition of TPA-induced mouse JB6 P+ cells transformation at 0.25 to 2 uM after 14 days by microscopy based soft agar assay; format: functional; procedure, shortened: as §4
Mus musculus [17] = species: Mus musculus; assay: Induction of proteasome-mediated c-fos degradation (unknown origin) expressed in TPA-stimulated mouse JB6 P+ cells co-expressing AP1-lucifearse assessed as inhibition of AP-1 activation preincubated for 1 hr followed by TPA stimulation for 4 hrs by luciferase reporter gene assay; format: cell-based
Procedure, shortened: (§5)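 JB6 P+ cells stably carrying an AP-1 luciferase reporter (kept in 5% FBS MEM with 200 μg/mL G418) were starved 24 h in 0.1% FBS MEM, given compound 1 h before EGF (10 ng/mL) or TPA (20 ng/mL), lysed in phosphate/Triton buffer pH 7.8 and read for firefly luciferase; n = 3.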

Mus musculus [18] = species: Mus musculus; assay: Inhibition of EGF-induced cell cycle progression in mouse epidermal JB6 P+ cells assessed as accumulation at G1 phase at 0.5 to 1 uM preincubated for 1 hr followed by EGF challenge measured after 24 hrs by propidium iodide staining-based FACS analysis; format: functional; procedure, shortened: as §2
Mus musculus [19] = species: Mus musculus; assay: Inhibition of EGF-induced mouse JB6 P+ cells transformation at 0.25 to 2 uM after 12 days by microscopy based soft agar assay; format: functional; procedure, shortened: as §4
Mus musculus [20] = species: Mus musculus; assay: Induction of proteasome-mediated c-fos degradation (unknown origin) expressed in EGF-stimulated mouse JB6 P+ cells co-expressing AP1-lucifearse assessed as inhibition of AP-1 activation preincubated for 1 hr followed by EGF stimulation for 4 hrs by luciferase reporter gene assay; format: cell-based; procedure, shortened: as §5
Mus musculus [21] = species: Mus musculus; assay: Inhibition of EGF-induced cell cycle progression in mouse epidermal JB6 P+ cells assessed as reduction in accumulation at G2/M phase at 0.5 to 1 uM preincubated for 1 hr followed by EGF challenge and measured after 24 hrs by propidium iodide staining-based FACS analysis; format: functional; procedure, shortened: as §2

Transcription factor Jun (Mus musculus), sequence (P05627 whole entry): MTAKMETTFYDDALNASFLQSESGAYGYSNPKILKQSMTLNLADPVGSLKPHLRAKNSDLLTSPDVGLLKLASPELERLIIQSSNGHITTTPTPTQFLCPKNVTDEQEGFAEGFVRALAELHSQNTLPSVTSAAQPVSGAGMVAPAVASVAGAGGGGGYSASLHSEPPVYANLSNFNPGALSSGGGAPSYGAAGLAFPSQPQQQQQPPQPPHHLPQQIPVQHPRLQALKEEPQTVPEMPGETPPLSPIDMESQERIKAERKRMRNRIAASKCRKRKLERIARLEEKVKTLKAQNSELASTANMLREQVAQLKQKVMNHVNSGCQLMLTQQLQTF

inhibition (Mus musculus [1]): inactive | Activity (Mus musculus [2]): inactive | Activity (Mus musculus [4]): Active | Activity [5]: inactive | inhibition (Mus musculus [7]): inactive | Activity (Mus musculus [8]): Active | Activity (Mus musculus [11]): Active | Activity (Mus musculus [12]): Active | inhibition (Mus musculus [13]): inactive
Structure (SMILES): O=C(/C=C/c1ccc(O)c(O)c1)OCCc1ccccc1 [CAFFEIC ACID PHENETHYL ESTER]
inhibition (Mus musculus [3]): Active | Activity [6]: Non-Toxic | inhibition (Mus musculus [9]): inactive | inhibition (Mus musculus [10]): Active | inhibition (Mus musculus [14]): Dose-dependent effect | inhibition (Mus musculus [15]): Dose-dependent effect

Activity (Mus musculus [4]): inactive | Activity (Mus musculus [12]): inactive
Structure (SMILES): O=C(O)/C=C/c1ccc(O)c(O)c1 [CAFFEIC ACID]
inhibition (Mus musculus [16]): inactive | Activity [6]: Non-Toxic | Activity (Mus musculus [17]): inactive | inhibition (Mus musculus [18]): inactive | inhibition (Mus musculus [19]): inactive | Activity (Mus musculus [20]): inactive | inhibition (Mus musculus [21]): inactive
